Data: ChEMBL document CHEMBL1139436, “Quantitative structure-activity relationship of sesquiterpene lactones as inhibitors of the transcription factor NF-kappaB” (J Med Chem, 2004)

How the values were obtained:
[1] = molecular target: T1, Nuclear factor NF-kappa-B complex (Homo sapiens) (UniProt Q00653+P19838+Q04206); assay: (§1) Concentration required for complete inhibition of Nuclear factor kappa B DNA binding; assay type: protein-complex assay; parameters: unit not given here
In short: (§2)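 Jurkat T cells (RPMI 1640, 10% FCS, penicillin/streptomycin) pretreated 1 h with sesquiterpene lactone, first at 10, 20, 50, 100 μM, then 1–5 μM or 200–300 μM as needed. Stimulated 1 h with 200 U/mL TNF-α. Total extracts (Totex high-salt buffer) analysed by EMSA with ³²P-labeled NF-κB oligonucleotide, 25 min at room temperature. IC100 is the lowest tested level fully blocking binding; intermediate values assigned the higher level. Each experiment reproduced at least once.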

[2] = molecular target: T1, Nuclear factor NF-kappa-B complex (Homo sapiens); assay: as §1; assay type: protein-complex assay; in short: as §2

T1 sequence (P19838 whole entry, looked up): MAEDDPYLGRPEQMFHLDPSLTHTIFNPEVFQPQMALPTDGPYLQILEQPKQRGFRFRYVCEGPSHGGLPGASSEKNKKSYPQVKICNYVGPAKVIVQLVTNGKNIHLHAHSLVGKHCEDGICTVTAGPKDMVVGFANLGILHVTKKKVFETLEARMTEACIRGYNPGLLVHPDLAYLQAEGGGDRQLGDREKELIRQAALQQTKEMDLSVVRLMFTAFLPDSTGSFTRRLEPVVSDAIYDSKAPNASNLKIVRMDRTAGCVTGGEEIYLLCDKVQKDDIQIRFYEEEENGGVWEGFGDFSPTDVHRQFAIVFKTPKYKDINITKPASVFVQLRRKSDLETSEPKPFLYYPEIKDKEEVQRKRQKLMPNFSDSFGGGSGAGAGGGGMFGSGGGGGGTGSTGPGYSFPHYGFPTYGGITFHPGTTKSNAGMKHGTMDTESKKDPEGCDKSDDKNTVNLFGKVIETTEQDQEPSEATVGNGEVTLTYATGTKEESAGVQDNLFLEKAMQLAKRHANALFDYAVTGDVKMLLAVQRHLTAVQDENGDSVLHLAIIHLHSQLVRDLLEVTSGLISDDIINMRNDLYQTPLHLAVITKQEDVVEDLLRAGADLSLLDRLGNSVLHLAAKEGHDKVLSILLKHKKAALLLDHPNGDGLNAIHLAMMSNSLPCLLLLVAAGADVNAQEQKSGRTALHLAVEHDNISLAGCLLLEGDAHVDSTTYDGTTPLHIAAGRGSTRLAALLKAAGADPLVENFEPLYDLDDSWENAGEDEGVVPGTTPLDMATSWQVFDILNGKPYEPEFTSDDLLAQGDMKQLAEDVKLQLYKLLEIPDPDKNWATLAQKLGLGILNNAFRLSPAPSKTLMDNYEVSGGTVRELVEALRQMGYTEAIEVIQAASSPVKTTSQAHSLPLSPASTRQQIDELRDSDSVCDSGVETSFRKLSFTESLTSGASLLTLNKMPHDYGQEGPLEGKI
T1 sequence (Q00653 whole entry, looked up): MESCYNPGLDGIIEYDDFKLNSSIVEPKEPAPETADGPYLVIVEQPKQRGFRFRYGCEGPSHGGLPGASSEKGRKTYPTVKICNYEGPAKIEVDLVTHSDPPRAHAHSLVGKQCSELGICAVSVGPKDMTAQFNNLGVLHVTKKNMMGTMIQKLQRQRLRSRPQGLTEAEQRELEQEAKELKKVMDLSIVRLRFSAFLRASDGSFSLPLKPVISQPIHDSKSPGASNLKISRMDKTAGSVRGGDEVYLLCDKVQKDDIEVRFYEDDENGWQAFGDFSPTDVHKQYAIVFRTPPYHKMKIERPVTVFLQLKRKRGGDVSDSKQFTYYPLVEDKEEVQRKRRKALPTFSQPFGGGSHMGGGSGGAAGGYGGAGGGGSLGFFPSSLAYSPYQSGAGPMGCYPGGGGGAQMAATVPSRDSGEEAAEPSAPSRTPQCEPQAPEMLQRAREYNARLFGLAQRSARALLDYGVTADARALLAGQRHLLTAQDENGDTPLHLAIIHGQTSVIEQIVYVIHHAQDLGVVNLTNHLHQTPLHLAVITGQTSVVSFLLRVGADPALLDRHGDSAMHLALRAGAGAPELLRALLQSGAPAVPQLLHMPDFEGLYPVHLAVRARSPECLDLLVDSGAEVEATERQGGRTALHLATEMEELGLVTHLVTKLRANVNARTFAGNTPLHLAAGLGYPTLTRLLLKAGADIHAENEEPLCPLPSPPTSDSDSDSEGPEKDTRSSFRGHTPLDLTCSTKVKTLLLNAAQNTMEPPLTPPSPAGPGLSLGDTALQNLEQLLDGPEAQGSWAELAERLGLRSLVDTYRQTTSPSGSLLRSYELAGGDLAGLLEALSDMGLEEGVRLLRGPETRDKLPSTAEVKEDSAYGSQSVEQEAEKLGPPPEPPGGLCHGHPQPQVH
T1 sequence (Q04206 whole entry, looked up): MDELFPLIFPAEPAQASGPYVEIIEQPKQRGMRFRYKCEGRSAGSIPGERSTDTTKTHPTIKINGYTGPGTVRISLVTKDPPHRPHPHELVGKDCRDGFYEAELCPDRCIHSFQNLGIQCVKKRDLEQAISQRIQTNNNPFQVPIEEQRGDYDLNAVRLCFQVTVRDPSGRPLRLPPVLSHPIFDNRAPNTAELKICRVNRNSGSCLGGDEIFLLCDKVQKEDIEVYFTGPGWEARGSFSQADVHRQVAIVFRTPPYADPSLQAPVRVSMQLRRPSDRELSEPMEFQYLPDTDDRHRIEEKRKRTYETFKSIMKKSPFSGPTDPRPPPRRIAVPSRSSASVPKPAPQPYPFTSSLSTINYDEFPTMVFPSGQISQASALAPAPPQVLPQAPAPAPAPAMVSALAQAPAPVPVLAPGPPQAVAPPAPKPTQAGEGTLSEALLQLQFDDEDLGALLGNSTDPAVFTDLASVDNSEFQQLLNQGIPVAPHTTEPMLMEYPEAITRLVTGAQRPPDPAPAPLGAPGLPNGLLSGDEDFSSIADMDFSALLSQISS

Structure (SMILES) | pIC100 [1] | IC100 [2] [µM]
C=C(C)C(=O)O[C@H]1C[C@@]2(C)OC(=CC2=O)C(=C)[C@@H](O)[C@H]2OC(=O)C(=C)[C@@H]21 | -1 | 10
C=C1C(=O)O[C@]23C[C@H]1CCC(CO)=C2C(=O)C=C3C |  | 50
C=C1C(=O)O[C@@H]2C[C@@]3(C)[C@H](OC(C)=O)CC[C@](O)(COC(=O)C(C)C)[C@@H]3C[C@H]12 |  | 100
C=C1C(=O)OC2[C@H]3O[C@]3(C)CC/C=C(/C)CC[C@@H]12 (stereo partly specified) |  | 20
C=C(C)C(=O)O[C@H]1[C@H]2C(=C)C(=O)O[C@@H]2[C@H]2O[C@]2(C)CC/C=C(/C=O)[C@@H]1O | -1 | 10
C=C1C(=O)O[C@@H]2[C@H]3C(C)=CC[C@H]3[C@](C)(O)C[C@H](O)[C@@H]12 | -2 | 100
C=C1C(=O)O[C@@H]2[C@@H]3[C@@](C)(CC[C@@H]12)[C@@H](O)C[C@H]1O[C@@]31C |  | 200
C=C(C)C(=O)O[C@@H]1/C=C(/C=O)[C@H](OC)CCC(=C)[C@H](O)[C@H]2OC(=O)C(=C)[C@@H]21 | -1 | 10
C=C(C)C(=O)O[C@@H]1/C=C(\C=O)CCC[C@@]2(CO2)[C@H](O)[C@H]2OC(=O)C(=C)[C@@H]21 | -1 | 5
C[C@@H]1C[C@H]2OC(=O)[C@@H](C)[C@H]2[C@H](O)[C@]2(C)C(=O)C=C[C@@H]12 |  | 200
C=C1C(=O)O[C@@H]2[C@H]3C(C)=CC(=O)C3=C(C)C[C@@H](OC(=O)[C@]3(C)O[C@@H]3C)[C@@H]12 | -1.3 | 20
C=C1C(=O)C[C@H]2C(=C)C(=O)O[C@@H]2/C=C(/COC(=O)C(C)C)CC[C@@H]1OC | -1.09 | 25
C=C1C(=O)O[C@H]2CC(=C)[C@H](O)CC/C(C)=C/[C@@H](O)[C@H]12 |  | 50
C=C1C(=O)O[C@H]2[C@H]1[C@@H](OC(=O)/C(C)=C/C)C/C(C)=C\[C@@]1(OC)C=C(C)[C@@H]2O1 | -1 | 10
C=C1C(=O)O[C@@H]2/C=C(/COC(=O)CC(C)C)C[C@H](OC(C)=O)/C=C(/CO)C(=O)C[C@@H]12 | -1.09 | 12.5
C=C1C(=O)O[C@@H]2C[C@@H](C)[C@@H]3[C@@H](OC(C)=O)C[C@@H](O)[C@@]3(C)C[C@H]12 |  | 200
C=C1C(=O)O[C@H]2[C@H]1[C@@H](OC(=O)/C(C)=C/C)C/C(C)=C/C(=O)/C=C(/C)[C@@H]2O | -1 | 10
C=C(C)C(=O)O[C@@H]1C[C@]2(C)CC[C@@](O)(O2)[C@@H](C)C[C@H]2OC(=O)C(=C)[C@H]12 | -2.3 | 200
C=C1C(=O)O[C@H]2C[C@H](C)C3=CC(=O)[C@H](C)C3C[C@H]12 (stereo partly specified) | -1.3 | 20
C=C1C(=O)O[C@@H]2C[C@@H](C)[C@@H]3CCC(=O)[C@@]3(C)C[C@H]12 |  | 50
C=C1C(=O)O[C@H]2[C@H]1[C@H](OC(=O)[C@@]1(C)O[C@H]1C)[C@@H](OC(C)=O)/C(C(=O)OC)=C\CC[C@@]1(C)O[C@@H]21 |  | 10

Structure (SMILES) | pIC100 [1] | IC100 [2] [µM]
C=C1C(=O)O[C@@H]2[C@H]3C(C)=CC[C@H](O)[C@]3(C)CC[C@@H]12 |  | 300
C=C1C(=O)O[C@@H]2C[C@@H](C)[C@@H]3C=CC(=O)[C@@]3(C)[C@@H](O)[C@H]12 |  | 10
C=C1C(=O)O[C@H]2C/C(CO)=C\CC/C(COC(=O)C(C)C)=C\C[C@H]12 | -1.69 | 50
C=C1C(=O)O[C@@H]2C[C@H](C)C3=C(C[C@H]12)[C@@H](C)CC3=O | -1.3 | 20
C=C(C)C(=O)O[C@H]1C[C@@]2(C)OC(=CC2=O)/C(CO)=C\[C@H]2OC(=O)C(=C)[C@H]12 | -1.3 | 20
C=C1C(=O)O[C@@H]2/C=C(/C)C3=CC(=O)[C@@](C)(C[C@@H](OC(=O)/C(C)=C/C)[C@@H]12)O3 | -0.69 | 5
C=C1C(=O)C[C@H]2C(=C)C(=O)O[C@@H]2/C=C(/COC(=O)CC(C)C)CC[C@H]1OC | -1.09 | 12.5
C=C1C(=O)O[C@H]2C/C(CO)=C\CC/C(COC(=O)C(C)CO)=C\C[C@H]12 (stereo partly specified) | -2 | 100
C=C1[C@H](O)C[C@H](O)[C@]2(C)CC[C@H]3C(=C)C(=O)O[C@@H]3[C@@H]12 |  | 100
C=C1C(=O)O[C@H]2C/C(CO)=C\CC/C(COC(=O)C(C)(C)O)=C\C[C@H]12 | -1.69 | 50
C=C1[C@@H]2[C@H]3OC(=O)C(=C)[C@@H]3CCC(=C)[C@@H]2C[C@@H]1OC(C)=O |  | 100
C=C1[C@H](O)C[C@@H](O)[C@]2(C)CC[C@H]3C(=C)C(=O)O[C@@H]3[C@@H]12 |  | 200
C=C(C)C(=O)O[C@@H]1/C=C(/C=O)CCCC(=C)[C@H](O)[C@H]2OC(=O)C(=C)[C@@H]21 | -0.69 | 5
C=C1C(=O)O[C@H]2[C@H]1CCC(C)=C1C(=O)[C@H]3O[C@@]3(C)[C@@H]12 | -0.69 | 5
C=C1C(=O)O[C@@H]2[C@H]3C(C)=CC(=O)C3=C(C)CC[C@@H]12 |  | 50
C=C(C)C(=O)O[C@@H]1C=C(C=O)CCCC(=C)[C@H](O)[C@H]2OC(=O)C(=C)[C@@H]21 | -1 | 10
C=C1C(=O)O[C@@H]2/C=C(/COC(=O)C(C)C)CC/C=C(/CO)[C@H](O)C[C@@H]12 | -2 | 100
C=C1[C@@H]2[C@H]3OC(=O)C(=C)[C@@H]3CCC(=C)[C@@H]2C[C@@H]1OC(=O)C=C(C)C | -2.3 | 200
C=C1C(=O)O[C@@H]2[C@H]3C(C)=C(Cl)C(=O)C3=C(C)CC[C@@H]12 | -1.3 | 20
C=C(C)C(=O)O[C@H]1/C(C=O)=C\CC/C(C)=C\[C@H]2OC(=O)C(=C)[C@@H]2[C@@H]1O | -0.69 | 5
C=C1C(=O)O[C@@H]2/C=C(/C)C3=CC(=O)[C@@](C)(C[C@@H](OC(=O)/C(C)=C\C)[C@@H]12)O3 | -0.39 | 5

Structure (SMILES) | pIC100 [1] | IC100 [2] [µM]
C=C1[C@@H]2[C@H]3OC(=O)C(=C)[C@@H]3CC[C@](C)(O)[C@@H]2C[C@@H]1O | -2.3 | 200
C=C(C)C(=O)O[C@@H]1C[C@]2(C)CC[C@@](OC)(O2)/C(C)=C\[C@H]2OC(=O)C(=C)[C@@H]21 | -2.3 | 200
C=C1C(=O)O[C@H]2/C=C(\C)[C@@H](O)CC/C(C)=C/C[C@H]12 | -2 | 200
C=C1C(=O)O[C@@H]2C[C@@]3(C)CC(=O)C(OC(C)=O)=C(C)C3C[C@H]12 (stereo partly specified) |  | 100
C=C1C(=O)O[C@@H]2[C@H]3C(CO)=CC(=O)C3=C(C)CC[C@@H]12 | -1.69 | 50
C=C1C(=O)O[C@H]2C3=C(C(=O)C[C@@H]3C)[C@@H](C)CC[C@@H]12 | -1.3 | 20
C=C1C(=O)O[C@@H]2[C@H]3C(C)=CC[C@H]3[C@](C)(O)C[C@H](OC(C)=O)[C@@H]12 | -1.3 | 20
C=C1C(=O)O[C@@H]2/C=C(/C)CC/C=C(/C)CC[C@@H]12 |  | 50
C=C(C)C(=O)O[C@@H]1C[C@]2(C)CC[C@@](O)(O2)/C(C)=C\[C@H]2OC(=O)C(=C)[C@@H]21 | -1 | 50
C=C1C(=O)O[C@]23C[C@H]1CCC(COC(C)=O)=C2C(=O)C=C3C |  | 100
C=C1C(=O)O[C@@H]2C[C@@]3(C)[C@H](O)CC=C(COC(=O)C(C)C)[C@@H]3C[C@H]12 |  | 50
C=C1C(=O)O[C@@H]2[C@H]3C(C)=CC[C@@H](O)[C@]3(C)CC[C@@H]12 |  | 100
C=C1C(=O)OC2C[C@@H](C)[C@@H]3C=CC(=O)[C@@]3(C)[C@H](O)[C@H]12 (single isomer, unassigned) |  | 20
C/C=C(\C)C(=O)O[C@H]1[C@@H]2[C@H](C)C(=O)O[C@@H]2C[C@@H](C)[C@@H]2C=CC(=O)[C@]21C |  | 100
CC(=O)O[C@H]1[C@@H]2[C@H](C)C(=O)O[C@@H]2C[C@@H](C)[C@@H]2C=CC(=O)[C@]21C |  | 200
C=C1C(=O)O[C@@H]2C[C@@]3(C)[C@H](O)CC[C@@](O)(COC(=O)C(C)C)[C@@H]3C[C@H]12 |  | 200
C=C1C(=O)O[C@@H]2C[C@H](C)[C@@H]3CC(=O)C(C)=C3C[C@H]12 |  | 50
C=C1C(=O)O[C@@H]2C[C@@]3(C)[C@H](O)CC[C@](O)(COC(=O)C(C)C)[C@@H]3C[C@H]12 |  | 200
C=C1C(=O)O[C@@H]2C[C@@H](C)[C@@H]3C=CC(=O)[C@@]3(C)[C@@H](OC(=O)C(C)C)[C@H]12 |  | 20
C=C(C)C(=O)O[C@H]1[C@@H]2[C@H](C)C(=O)O[C@@H]2C[C@@H](C)[C@@H]2C=CC(=O)[C@]21C |  | 100
